Experimental data published in ChEMBL document CHEMBL4033636, “Identification of selective inhibitors of sphingosine kinases 1 and 2 through a structure-activity relationship study of 4-epi-jaspine B” (Bioorg Med Chem, 2017).

Tests used:
Sphingosine kinase 1 [1] = biological target: T1, Sphingosine kinase 1 (Homo sapiens, UniProt Q9NYA1); test: Inhibition of human SphK1 using sphingosine as substrate in presence of [gamma-32P]ATP
Sphingosine kinase 1 [2] = biological target: T1, Sphingosine kinase 1; test: Inhibition of recombinant N-terminal GST-tagged human SphK1 (1 to 384 residues) expressed in baculovirus expression system using sphingosine as substrate after 1 hr in presence of ATP by off-chip mobility shift assay
Summary of the method: (§1)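 GST-fusion kinases purified on glutathione sepharose. Compounds in DMSO diluted fourfold into 20 mM HEPES pH 7.5, 0.01% Triton X-100, 2 mM DTT. Reaction: 1 µM sphingosine, 5 mM MgCl2, ATP 25 µM (SphK1) or 600 µM (SphK2), room temperature 1 h, n = 2. Read-out: P/(P+S) from electrophoretic peak heights. […] IC50 fitted.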

Sphingosine kinase 2 [3] = biological target: T2, Sphingosine kinase 2 (Homo sapiens, UniProt Q9NRA0); test: Inhibition of recombinant N-terminal GST-tagged human SphK2 (1 to 618 residues) expressed in baculovirus expression system using sphingosine as substrate after 1 hr in presence of ATP by off-chip mobility shift assay; summary of the method: as §1
T2 sequence (Q9NRA0 whole entry): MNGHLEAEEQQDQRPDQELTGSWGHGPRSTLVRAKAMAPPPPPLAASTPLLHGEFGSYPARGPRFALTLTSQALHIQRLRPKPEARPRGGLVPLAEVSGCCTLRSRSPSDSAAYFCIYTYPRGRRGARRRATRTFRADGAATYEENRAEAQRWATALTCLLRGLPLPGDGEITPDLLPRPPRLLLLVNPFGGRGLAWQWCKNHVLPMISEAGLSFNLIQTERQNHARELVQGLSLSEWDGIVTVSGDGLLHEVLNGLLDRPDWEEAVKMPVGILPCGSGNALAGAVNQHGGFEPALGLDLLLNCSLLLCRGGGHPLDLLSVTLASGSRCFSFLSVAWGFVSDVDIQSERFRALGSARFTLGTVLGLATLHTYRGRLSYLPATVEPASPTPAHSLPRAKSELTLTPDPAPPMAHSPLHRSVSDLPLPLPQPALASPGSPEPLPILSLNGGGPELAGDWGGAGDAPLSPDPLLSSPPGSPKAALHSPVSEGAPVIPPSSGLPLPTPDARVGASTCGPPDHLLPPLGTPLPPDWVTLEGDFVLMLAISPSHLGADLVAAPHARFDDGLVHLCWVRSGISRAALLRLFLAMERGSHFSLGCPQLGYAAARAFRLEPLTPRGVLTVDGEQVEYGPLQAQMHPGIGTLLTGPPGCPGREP

Sphingosine kinase 2 [4] = biological target: T3, Sphingosine kinase 2 (Mus musculus, UniProt Q9JIA7); test: Inhibition of recombinant mouse SphK2 expressed in baculovirus infected sf9 cells using D-erythro-sphingosine as substrate in presence of [gamma-33P]ATP by scintillation counting method
T3 sequence (Q9JIA7 whole entry): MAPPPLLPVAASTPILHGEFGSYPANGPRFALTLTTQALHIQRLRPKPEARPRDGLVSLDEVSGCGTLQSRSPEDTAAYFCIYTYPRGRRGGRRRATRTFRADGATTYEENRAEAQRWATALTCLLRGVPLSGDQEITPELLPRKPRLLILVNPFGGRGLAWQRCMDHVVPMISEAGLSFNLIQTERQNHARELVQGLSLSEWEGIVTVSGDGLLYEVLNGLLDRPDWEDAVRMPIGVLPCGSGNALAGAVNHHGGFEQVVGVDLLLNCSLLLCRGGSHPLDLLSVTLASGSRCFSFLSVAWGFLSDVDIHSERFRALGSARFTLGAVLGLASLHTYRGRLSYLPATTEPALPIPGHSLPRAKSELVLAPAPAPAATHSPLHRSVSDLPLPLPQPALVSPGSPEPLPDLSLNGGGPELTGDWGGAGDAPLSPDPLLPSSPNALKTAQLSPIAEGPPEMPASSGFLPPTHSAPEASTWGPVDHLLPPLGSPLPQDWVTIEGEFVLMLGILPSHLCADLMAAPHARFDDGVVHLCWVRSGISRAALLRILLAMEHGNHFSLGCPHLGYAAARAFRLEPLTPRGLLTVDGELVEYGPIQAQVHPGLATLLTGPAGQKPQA

Sphingosine kinase 1 [5] = biological target: T1, Sphingosine kinase 1; test: Inhibition of recombinant human SphK1 expressed in baculovirus infected sf9 cells using D-erythro-sphingosine as substrate in presence of [gamma-33P]ATP by scintillation counting method
Sphingosine kinase 1 [6] = biological target: T1, Sphingosine kinase 1; test: Inhibition of human SphK1 using sphingosine as substrate after 15 to 20 mins in presence of [gamma-32P]ATP by Cerenkov counting method
Sphingosine kinase 2 [7] = biological target: T2, Sphingosine kinase 2; test: Inhibition of human SphK2 using sphingosine as substrate after 15 to 20 mins in presence of [gamma-32P]ATP by Cerenkov counting method
Sphingosine kinase 1 [8] = biological target: T1, Sphingosine kinase 1; test: Inhibition of recombinant human SphK1 using NBD-sphingosine as substrate after 2 hrs in presence of ATP by HPLC method
Sphingosine kinase 2 [9] = biological target: T2, Sphingosine kinase 2; test: Inhibition of recombinant human SphK2 using NBD-sphingosine as substrate after 2 hrs in presence of ATP by HPLC method

T1 sequence (Q9NYA1 whole entry, the tested form may be a part): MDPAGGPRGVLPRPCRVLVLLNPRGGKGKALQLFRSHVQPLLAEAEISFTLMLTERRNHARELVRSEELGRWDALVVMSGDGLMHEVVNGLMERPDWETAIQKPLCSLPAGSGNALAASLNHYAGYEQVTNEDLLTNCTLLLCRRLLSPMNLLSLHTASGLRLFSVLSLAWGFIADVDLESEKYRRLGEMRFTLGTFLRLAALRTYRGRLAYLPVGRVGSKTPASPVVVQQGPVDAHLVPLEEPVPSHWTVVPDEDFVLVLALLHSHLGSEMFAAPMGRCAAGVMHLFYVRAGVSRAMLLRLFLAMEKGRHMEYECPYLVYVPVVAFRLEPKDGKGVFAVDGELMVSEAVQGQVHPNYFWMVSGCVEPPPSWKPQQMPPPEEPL

SMILES	IC50 (Sphingosine kinase 1 [2]) [µM]	IC50 (Sphingosine kinase 2 [3]) [µM]	also measured
CCCCOc1ccc(CC/C=C2\SC(=O)N(CCN)C2=O)cc1	–	–	IC50 (Sphingosine kinase 1 [1]): > 10 µM
CCCCCCCCCCCCCC[C@@H]1OC[C@@H](NC(C)=O)[C@@H]1O	> 30	> 30	–
N[C@@H]1CO[C@@H](CCCCCCCCCOCC2CCCCC2)[C@H]1O	0.67	0.46	–
CCCCCCCCCOCCCC[C@@H]1OC[C@@H](N)[C@@H]1O	> 30	> 30	–
CCCCCCCCCCCCc1ccc(-c2noc(C3(C(=N)N)CC3)n2)cc1	–	–	Ki (Sphingosine kinase 2 [4]): 14.1 µM; Ki (Sphingosine kinase 1 [5]): 0.04 µM
CCCCCCc1ccc(CC[C@@H]2OC[C@@H](N)[C@@H]2O)cc1	> 30	8.3	–
CCCCCCCCc1ccc(CC[C@@](N)(CO)COC)cc1	–	–	IC50 (Sphingosine kinase 1 [6]): > 50 µM; IC50 (Sphingosine kinase 2 [7]): 27 µM
CCCCCCCCCCc1ccc(CC[C@@H]2OC[C@@H](N)[C@@H]2O)cc1	0.42	0.67	–
O=C(NCc1ccncc1)C12CC3CC(C1)CC(c1ccc(Cl)cc1)(C3)C2 [ABC-294640]	–	–	IC50 (Sphingosine kinase 1 [8]): > 100 µM; IC50 (Sphingosine kinase 2 [9]): 60 µM
N[C@@H]1CO[C@@H](CCCCCCCCCCOCC2CCCCC2)[C@H]1O	0.22	0.24	–
CC(=O)N(C1=C(Cl)C(=O)c2ccccc2C1=O)C1CCCCC1	–	–	IC50 (Sphingosine kinase 1 [8]): 2 µM; IC50 (Sphingosine kinase 2 [9]): > 100 µM
N[C@@H]1CO[C@@H](CCCCCCCCCCCOCC2CCCCC2)[C@H]1O	0.38	0.78	–
CCCCCCCOCCCCCC[C@@H]1OC[C@@H](N)[C@@H]1O	9.6	3.9	–
CCCCCCCCCCCCCCc1ccc(CC[C@@H]2OC[C@@H](N)[C@@H]2O)cc1	> 30	> 30	–

Continued, in another order:

IC50 (Sphingosine kinase 1 [2]) [µM]	IC50 (Sphingosine kinase 2 [3]) [µM]	SMILES	also measured
12	1.7	CCCCCCCCCc1cccc(CC[C@@H]2OC[C@@H](N)[C@@H]2O)c1	–
> 30	2.2	CCCCCCCc1cccc(CC[C@@H]2OC[C@@H](N)[C@@H]2O)c1	–
1.1	1.9	CCCCCCCCCCCCCC[C@@H]1OC[C@@H](NC(=N)N)[C@@H]1O	–
0.71	0.84	CC(C)COCCCCCCCCCCC[C@@H]1OC[C@@H](N)[C@@H]1O	–
0.88	21	CCCCCCCCCCCCc1ccc(CC[C@@H]2OC[C@@H](N)[C@@H]2O)cc1	–
3.1	9.4	CCCCCCCCCCCCCC[C@@H]1OC[C@@H](NC(C)=N)[C@@H]1O	–
16	2.1	CCCCCCCCc1cccc(CC[C@@H]2OC[C@@H](N)[C@@H]2O)c1	–
> 30	> 30	CCCCCCCCc1ccccc1CC[C@@H]1OC[C@@H](N)[C@@H]1O	–
2.8	1.3	N[C@@H]1CO[C@@H](CCCCCCCCOCC2CCCCC2)[C@H]1O	–
0.82 to 1.1	0.6 to 0.74	CCCCCCCCCCCCCC[C@@H]1OC[C@@H](N)[C@@H]1O	–
4	> 30	CCCCCCCCCCCCCC[C@@H]1OC[C@@H](N)[C@@H]1OC	–
1.4	0.56	CCCCCCCCc1ccc(CC[C@@H]2OC[C@@H](N)[C@@H]2O)cc1	–
